Most compounds without a hit are left out; they make up all but 2.9% or so of the library.
TRPC4 inh = inhibitors of mouse TRPC4 channel; Q9QUQ5; HEK293 TRPC4beta/mu-opioid, DAMGO-evoked Fluo4 calcium flux; active compounds read low; B-score at 10 µM; 0.39% of 300,000 active;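 active means B-score over 3 SD under the library average, no early fluorescence shift, positive overall ratio signal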
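System: stable TRPC4beta/mu-opioid receptor HEK293 cells; Dosing: single-point compound dosing; Measured by: Fluo4 Ca2+ flux fluorescence; Read-out basis: per-well B score of integrated baseline-normalized Fluo4 ratio.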
TRPC6 inh = mouse TRPC6 channel inhibition; 1.1% of 310,000 active; AID 2553; B-score at 10 µM; Q61143; HEK293-TRPC6, membrane potential dye, ACh-evoked depolarization; active compounds read low;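 active means B-score under library mean minus 3 SD, initial fluorescence not abnormally high, positive integrated signal ratio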;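 further: B-score derived from integrated fluorescence ratio over the kinetic read; more negative B-score means stronger inhibition of depolarization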
Target sequence (Q61143 whole entry, looked up): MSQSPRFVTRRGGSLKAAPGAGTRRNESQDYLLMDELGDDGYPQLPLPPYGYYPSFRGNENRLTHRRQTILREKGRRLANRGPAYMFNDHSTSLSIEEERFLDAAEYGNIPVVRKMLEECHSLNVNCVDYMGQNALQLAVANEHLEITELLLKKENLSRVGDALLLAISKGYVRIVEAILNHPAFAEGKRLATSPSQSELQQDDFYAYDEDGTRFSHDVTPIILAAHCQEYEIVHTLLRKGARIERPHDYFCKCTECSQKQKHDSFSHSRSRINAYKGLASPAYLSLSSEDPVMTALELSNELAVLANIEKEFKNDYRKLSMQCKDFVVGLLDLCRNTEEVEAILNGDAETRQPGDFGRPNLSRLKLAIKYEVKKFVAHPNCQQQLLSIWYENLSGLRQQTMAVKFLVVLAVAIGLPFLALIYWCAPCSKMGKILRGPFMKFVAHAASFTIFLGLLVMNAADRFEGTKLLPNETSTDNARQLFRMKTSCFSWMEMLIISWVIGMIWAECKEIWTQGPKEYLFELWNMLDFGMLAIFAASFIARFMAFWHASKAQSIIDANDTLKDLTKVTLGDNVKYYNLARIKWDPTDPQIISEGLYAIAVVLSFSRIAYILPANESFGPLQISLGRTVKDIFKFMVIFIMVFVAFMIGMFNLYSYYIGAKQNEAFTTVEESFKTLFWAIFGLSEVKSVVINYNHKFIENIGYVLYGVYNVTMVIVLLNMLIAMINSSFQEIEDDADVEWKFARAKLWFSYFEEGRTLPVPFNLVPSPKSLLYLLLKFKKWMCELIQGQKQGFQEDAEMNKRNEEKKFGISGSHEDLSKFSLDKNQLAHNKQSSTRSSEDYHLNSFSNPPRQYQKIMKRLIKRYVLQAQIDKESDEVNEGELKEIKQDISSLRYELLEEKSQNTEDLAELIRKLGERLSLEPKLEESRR
TRPC6 activator = activates the mouse TRPC6 cation channel | HEK293-TRPC6 membrane potential dye fluorescence; active compounds read high | B-score at 10 µM | 0.13% of 310,000 active;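 active means B-score of the integrated fluorescence ratio above library mean plus 3 SD, and starting fluorescence ratio within library mean plus 5 SD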;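 further: higher score means more depolarization so channel activation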
TRPC4 act = TRPC4 (mouse) channel activation. Q9QUQ5. HEK293 TRPC4beta/mu-opioid, Fluo4 calcium fluorescence; active compounds read high. B-score at 10 µM. 0.49% of 310,000 active;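 active means B-score above 5 SD of library B-scores, and initial fluorescence ratio not above library mean plus 5 SD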;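 further: positive B-score marks a calcium rise read as TRPC4 activation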
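Material: HEK293 stable line with TRPC4beta plus mu-opioid receptor; technique: Fluo4 calcium-sensitive dye fluorescence, kinetic, 1 Hz baseline; timing: Fluo4 dye loading 45 min at room temperature, 110 s recording; controls: assay buffer as low control, maximal DAMGO as high control; read-out: integrated baseline-normalised fluorescence ratio, converted to per-well B score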
TRPC4 potent = allosterically enhances the mouse TRPC4 cation channel | Q9QUQ5 | B-score at 10 µM | 0.42% of 310,000 active | HEK293 TRPC4beta/mu-opioid, DAMGO EC20, Fluo-4 Ca2+ flux; active compounds read high;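 active means B-score of calcium response area above 5 SD of library B-scores, with initial fluorescence ratio within 5 SD of library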;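 further: B-score of integrated fluorescence ratio over time as area under calcium response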
Kir21 inh = Kir2.1 (mouse) channel inhibition | P35561 | HEK293-Kir2.1, FluxOR thallium flux fluorescence; active compounds read low | B-score at 10 µM | 0.85% of 310,000 active | AID 1672;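 active means fluorescence ratio B-score at or below minus 3 SD of library scores, with starting-brightness B-score within 2 SD, cut at about -4.2 in these data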;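 further: channel flux triggered by added potassium and thallium sulfate stimulus; B-score of peak minus minimum fluorescence over baseline after thallium stimulus; more negative B-score means stronger Kir2.1 block with less thallium influx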
HEK293 MPD ctr = checks TRPC6 modulator effects in parental HEK293 cells | shares compounds with TRPC6 inh | membrane potential dye fluorescence | membrane potential signal change, % at 10 µM | 51% of 2,400 active;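 active means membrane potential signal moves up or down beyond 5 SD from buffer-only wells, on both duplicate plates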
HEK293 MPD ctr 2 = second counter-screen for TRPC6 modulators: effect in parental HEK293 cells; membrane potential dye fluorescence; after compound, maximal acetylcholine stimulation; shares compounds with TRPC6 inh; 14% of 2,400 active; inhibition, % at 10 µM; AID 488926;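 active means membrane potential signal drops by more than 5 SD from the mean control signal, in both duplicate plates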;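 further: plate controls were acetylcholine ECmax control wells for no effect and buffer only wells for full effect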
TRPC4 ctr mod = selectivity of TRPC6 modulators against mouse TRPC4; HEK293 TRPC4/mu-opioid, membrane potential fluorescence; AID 488927; 69% of 2,400 active; shares compounds with TRPC6 inh; percent change from control (negative = decrease, positive = increase), % at 10 µM;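 active means membrane potential signal moved up or down beyond 5 SD of buffer control wells, in both duplicate plates, actives on both sides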;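 further: plate controls were assay buffer wells for no effect and DAMGO maximal-effect wells for full effect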
TRPC4/MOR inh 2 = second check of whether TRPC6 modulators also affect mouse TRPC4. shares compounds with TRPC6 inh. HEK293 TRPC4/mu-opioid, membrane potential dye fluorescence; stimulated with maximal-effect DAMGO. inhibition, % at 10 µM. 55% of 2,400 active. AID 488928;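 active means drop in membrane potential signal beyond 5 SD of the control wells in both duplicate plates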;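 further: TRPC4 counter screen for TRPC6 hits run under conditions tuned for TRPC6 not TRPC4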
TRPC6 block conf = confirmation of mouse TRPC6 inhibitors. shares compounds with TRPC6 inh. 43% of 3,300 active. inhibition, % at 10 µM. HEK293-TRPC6, membrane potential dye, ACh-evoked depolarization. AID 488960;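 active means fluorescence ratio falls more than 5 SD below the full-stimulation control mean, in both duplicate runs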;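 further: integrated fluorescence ratio of peak minus minimum over baseline after agonist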
TRPC6 act confirm = confirmation of mouse TRPC6 activators. activation, % at 10 µM. HEK293-TRPC6 membrane potential dye fluorescence, FDSS. shares compounds with TRPC6 inh. 11% of 2,800 active;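 active means ratio signal rise beyond 5 SD above unstimulated control wells' mean, seen in both duplicate runs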;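 further: plate controls were buffer EC0 wells for no effect and acetylcholine ECmax response for full effect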
* hit, by the source's call; i = inactive; nt = no result shown.

SMILES	TRPC4 inh	TRPC6 inh	TRPC6 activator	TRPC4 act	TRPC4 potent	Kir21 inh	HEK293 MPD ctr	HEK293 MPD ctr 2	TRPC4 ctr mod	TRPC4/MOR inh 2	TRPC6 block conf	TRPC6 act confirm
CCc1cccc(OCCCCNCCO)c1	i	i	i	i	i	1.3	nt	nt	nt	nt	nt	nt
C=CCn1c(/N=C/c2ccc(N(C)C)cc2)nc2ccccc21	i	-6.6*	22*	86*	10*	-0.04	890%*	i	68%*	76%*	82%*	262%*
COc1ccc(CNC(=O)C2CCN(c3cc(C(=O)Nc4cccc(OC)c4)ccn3)CC2)cc1	i	i	i	i	i	0.54	nt	nt	nt	nt	nt	nt
O=C(NCc1cccc(Cl)c1)c1ccc(N2CC3CC(C2)c2cccc(=O)n2C3)c(NC(=O)c2cccnc2)c1 (stereo unspecified)	i	i	i	i	i	1.6	nt	nt	nt	nt	nt	nt
Clc1ccccc1CN1CCN(CCCc2ccccc2)CC1	i	i	i	i	i	-3.8	nt	nt	nt	nt	nt	nt
Cc1ccc2cc(CN(CCN3CCCC3)C(=O)Nc3ccccc3)c(=O)[nH]c2c1C	i	-5*	i	i	i	0.16	i	i	i	54%*	46%*	i
O=C(C1CCCCC1)N1CCN(c2ccnc3cc(Cl)ccc23)CC1	i	i	i	i	i	0.48	nt	nt	nt	nt	nt	nt
CC(C)(C)OC(=O)CN1C(=O)NC(Cc2c[nH]c3ccccc23)C1=O (stereo unspecified)	i	i	i	i	i	0.01	nt	nt	nt	nt	nt	nt
COc1ccc(N=c2cc(-c3ccc(O)cc3)oc3ccccc23)cc1	i	-6.1*	i	i	i	1.1	-94%*	i	-28%*	64%*	41%*	i
CCOC(=O)C1(Cc2ccccc2)CCCN(Cc2cnn(CC)c2)C1 (stereo unspecified)	i	i	i	i	i	-1.9	nt	nt	nt	nt	nt	nt
Cc1cc(N2CCN(c3ccc(F)cc3)CC2)nc2cc(O)ccc12	i	-6.3*	i	i	i	-0.17	-60%*	i	-11%*	36%*	i	i
Cc1ccc(CNC(=O)CSc2nc3c(sc4ccccc43)c(=O)n2CCCN2CCCC2)cc1	i	-5.8*	i	i	i	-3.3	i	i	8.0%*	69%*	43%*	i
CC1=CCC2C(=O)N(c3cccc(C(=O)Nc4ccccc4Cl)c3)C(=O)C2C1 (stereo unspecified)	i	i	i	i	i	0.19	nt	nt	nt	nt	nt	nt
CCN(CC)CCN1c2ccccc2Sc2ccc3ccccc3c21	i	-6*	i	i	i	-3.2	i	i	i	i	i	i
Cc1onc(-c2c(Cl)cccc2Cl)c1C(=O)N1CCc2ccccc21	i	-5.1*	i	i	i	1.4	i	i	12%*	i	i	i
COc1ccc(C(=O)N/N=C/c2ccc(OC(=O)c3ccccc3)cc2)cc1	i	i	i	i	i	-0.9	nt	nt	nt	nt	nt	nt
CCOc1ccc(S(=O)(=O)N2CCCCC2)cc1NC(=O)C1CSC2(C)CCC(=O)N12 (stereo unspecified)	i	-8.3*	12*	i	i	-0.32	152%*	i	33%*	i	68%*	106%*
Cc1ccccc1C(OCCN(C(C)C)C(C)C)c1ccccc1 (stereo unspecified)	i	-5*	i	i	i	-2.7	209%*	88%*	44%*	44%*	80%*	nt
Cc1cc(NS(=O)(=O)c2ccc(NC(=O)COc3ccc(Cl)cc3Cl)cc2)no1	i	i	i	i	i	1.5	nt	nt	nt	nt	nt	nt
COc1cc(/C=C(\C#N)C(=O)c2c[nH]c3ccccc23)cc(OC)c1O	i	i	24*	i	i	-1.1	256%*	i	72%*	i	i	88%*
CC(C)c1nc(N2CCOCC2)c(C#N)c2c1CCCC2	i	-5.5*	i	i	i	-2.2	i	i	18%*	i	i	nt
CCc1nc2ccc(F)cc2c(C(=O)NC2CCCCC2C)c1C (stereo unspecified)	i	i	14*	i	i	0.03	428%*	i	86%*	44%*	nt	171%*
O=C(Nc1ccc2oc(=O)ccc2c1)c1cccnc1	i	-6.3*	i	i	i	0.61	-180%*	i	-31%*	i	i	i
O=C(NC1CCN(Cc2ccccc2)CC1)c1cn(-c2ccccc2)nc1-c1cccnc1	i	-5.6*	i	i	i	-0.76	91%*	i	i	52%*	41%*	i
O=[N+]([O-])c1ccc2nc(SCc3cn4ccccc4n3)[nH]c2c1	i	i	i	i	i	-0.07	nt	nt	nt	nt	nt	nt
C/C(=N\NC(=O)c1c(C)nc2ccccn12)c1ccco1	i	-5.7*	i	i	i	-0.8	-309%*	i	-60%*	36%*	50%*	i
Cc1oc(-c2ccc(Cl)cc2)nc1CN1CCC(C(=O)NCc2ccco2)CC1	-6*	i	12*	i	i	1.2	i	i	8.0%*	72%*	nt	122%*

Bioassay records: PubChem, Johns Hopkins Ion Channel Center
